Assay results: ChEMBL document CHEMBL1154352, “Toll-like receptor 7 selective synthetic oligoribonucleotide agonists: synthesis and structure-activity relationship studies” (J Med Chem, 2009)
Calls of active or inactive are those of the source. The rule behind the calls is not given here.

What was measured:
PBMC [1] = assay: Immunomodulatory activity in human PBMC assessed as induction of IFN-alpha at 100 ug/ml after 24 hrs
Homo sapiens = species on record: Homo sapiens; assay: Ratio of human TLR7 activity to human TLR8 activity
How it was run: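 TLR7/TLR8 ratio computed from fold NF-κB (SEAP reporter) activation in HEK293 cells stably expressing human TLR7 versus TLR8, compounds at 50 μg/mL, 18 h exposure; representative of three independent experiments.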

[2] = biological target: T1, Toll-like receptor 7 (Homo sapiens) (UniProt Q9NYK1); assay: Activation of human TLR7 expressed in HEK293XL assessed as fold induction of NF-kappaB activity at 50 ug/ml after 18 hrs by reporter gene assay relative to control
T1 sequence (whole entry): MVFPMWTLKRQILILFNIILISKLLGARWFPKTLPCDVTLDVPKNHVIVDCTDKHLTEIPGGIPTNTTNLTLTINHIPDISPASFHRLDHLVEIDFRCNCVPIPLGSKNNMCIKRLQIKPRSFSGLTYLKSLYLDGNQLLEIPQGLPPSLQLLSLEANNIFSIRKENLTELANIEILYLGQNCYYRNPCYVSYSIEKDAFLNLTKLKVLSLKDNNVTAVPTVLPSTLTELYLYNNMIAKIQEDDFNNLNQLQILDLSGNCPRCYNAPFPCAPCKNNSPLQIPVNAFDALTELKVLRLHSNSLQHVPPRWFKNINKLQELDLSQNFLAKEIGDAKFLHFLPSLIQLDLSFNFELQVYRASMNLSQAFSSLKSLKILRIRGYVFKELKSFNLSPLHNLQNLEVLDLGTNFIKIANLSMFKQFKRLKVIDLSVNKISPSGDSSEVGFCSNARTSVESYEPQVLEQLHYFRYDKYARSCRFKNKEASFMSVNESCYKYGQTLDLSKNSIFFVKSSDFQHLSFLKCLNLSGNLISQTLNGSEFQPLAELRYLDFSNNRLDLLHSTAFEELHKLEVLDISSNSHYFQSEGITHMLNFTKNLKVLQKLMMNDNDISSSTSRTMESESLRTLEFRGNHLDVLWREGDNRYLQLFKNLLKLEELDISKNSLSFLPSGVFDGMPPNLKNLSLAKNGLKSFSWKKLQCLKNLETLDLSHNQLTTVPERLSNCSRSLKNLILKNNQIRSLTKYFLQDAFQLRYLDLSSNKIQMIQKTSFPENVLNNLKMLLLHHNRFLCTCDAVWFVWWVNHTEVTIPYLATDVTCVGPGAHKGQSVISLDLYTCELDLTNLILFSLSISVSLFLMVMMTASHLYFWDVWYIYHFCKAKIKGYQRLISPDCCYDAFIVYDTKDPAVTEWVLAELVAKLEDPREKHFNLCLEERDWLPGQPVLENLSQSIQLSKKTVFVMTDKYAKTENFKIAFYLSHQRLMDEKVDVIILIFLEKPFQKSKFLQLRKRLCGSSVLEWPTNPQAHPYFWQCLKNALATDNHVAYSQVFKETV
How it was run: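 HEK293 cells stably expressing human TLR7 or TLR8, transiently transfected with SEAP reporter plasmid; medium replaced, SIMRA compounds added, 18 h incubation. Supernatant SEAP measured by QuantiBlue; expressed as fold increase in NF-κB activity over PBS control. Tabulated data at 50 μg/mL, representative of three independent experiments.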

[3] = biological target: Toll-like receptor 3 (Homo sapiens) (UniProt O15455); assay: Activation of human TLR3 expressed in HEK293 assessed as induction of NF-kappaB activity reporter gene assay; assay type: cell-based
Chain of Toll-like receptor 3 (Homo sapiens) (O15455 whole entry): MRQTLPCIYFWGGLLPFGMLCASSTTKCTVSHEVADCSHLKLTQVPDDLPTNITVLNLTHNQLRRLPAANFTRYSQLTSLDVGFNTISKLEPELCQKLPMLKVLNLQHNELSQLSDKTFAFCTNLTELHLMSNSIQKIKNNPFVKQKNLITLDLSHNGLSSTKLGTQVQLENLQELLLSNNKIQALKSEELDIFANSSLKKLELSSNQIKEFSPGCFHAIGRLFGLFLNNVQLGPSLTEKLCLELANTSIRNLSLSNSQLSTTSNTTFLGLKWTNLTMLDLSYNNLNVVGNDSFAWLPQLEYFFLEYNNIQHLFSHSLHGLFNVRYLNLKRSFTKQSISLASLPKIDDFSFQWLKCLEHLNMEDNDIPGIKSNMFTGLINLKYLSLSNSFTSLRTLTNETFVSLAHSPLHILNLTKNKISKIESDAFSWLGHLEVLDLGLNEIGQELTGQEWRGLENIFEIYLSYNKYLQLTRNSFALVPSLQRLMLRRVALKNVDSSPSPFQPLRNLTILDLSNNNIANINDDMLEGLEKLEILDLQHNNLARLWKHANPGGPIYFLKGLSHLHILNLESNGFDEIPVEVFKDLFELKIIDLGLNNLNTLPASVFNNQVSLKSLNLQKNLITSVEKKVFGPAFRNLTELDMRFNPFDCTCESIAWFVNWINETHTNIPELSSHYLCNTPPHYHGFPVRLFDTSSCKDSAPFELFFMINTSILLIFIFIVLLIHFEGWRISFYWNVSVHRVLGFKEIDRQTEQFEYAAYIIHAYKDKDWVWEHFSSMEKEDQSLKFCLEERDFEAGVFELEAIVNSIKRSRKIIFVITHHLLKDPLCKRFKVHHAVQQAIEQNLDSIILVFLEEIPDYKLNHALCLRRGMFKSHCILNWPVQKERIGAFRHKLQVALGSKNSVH

Splenocyte [4] = assay: Immunomodulatory activity in C57BL/6 mouse splenocytes bearing TLR7 receptor assessed as IL12 release at 100 ug/ml after 24 hrs by ELISA; assay type: functional, cell-based
How it was run: (§1)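 C57BL/6 splenocytes in RPMI 1640 with 10% FBS, penicillin/streptomycin, 2 mM L-glutamine, plated at 5 × 10^6 cells/mL; compounds in PBS added, 37 °C for 24 h. Supernatant IL-12 and IL-6 by ELISA; representative of three independent experiments.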

[5] = biological target: T2, Toll-like receptor 9 (Mus musculus) (UniProt Q9EQU3); assay: Activation of mouse TLR9 expressed in HEK293 assessed as induction of NF-kappaB activity reporter gene assay; assay type: cell-based
T2 sequence (whole entry): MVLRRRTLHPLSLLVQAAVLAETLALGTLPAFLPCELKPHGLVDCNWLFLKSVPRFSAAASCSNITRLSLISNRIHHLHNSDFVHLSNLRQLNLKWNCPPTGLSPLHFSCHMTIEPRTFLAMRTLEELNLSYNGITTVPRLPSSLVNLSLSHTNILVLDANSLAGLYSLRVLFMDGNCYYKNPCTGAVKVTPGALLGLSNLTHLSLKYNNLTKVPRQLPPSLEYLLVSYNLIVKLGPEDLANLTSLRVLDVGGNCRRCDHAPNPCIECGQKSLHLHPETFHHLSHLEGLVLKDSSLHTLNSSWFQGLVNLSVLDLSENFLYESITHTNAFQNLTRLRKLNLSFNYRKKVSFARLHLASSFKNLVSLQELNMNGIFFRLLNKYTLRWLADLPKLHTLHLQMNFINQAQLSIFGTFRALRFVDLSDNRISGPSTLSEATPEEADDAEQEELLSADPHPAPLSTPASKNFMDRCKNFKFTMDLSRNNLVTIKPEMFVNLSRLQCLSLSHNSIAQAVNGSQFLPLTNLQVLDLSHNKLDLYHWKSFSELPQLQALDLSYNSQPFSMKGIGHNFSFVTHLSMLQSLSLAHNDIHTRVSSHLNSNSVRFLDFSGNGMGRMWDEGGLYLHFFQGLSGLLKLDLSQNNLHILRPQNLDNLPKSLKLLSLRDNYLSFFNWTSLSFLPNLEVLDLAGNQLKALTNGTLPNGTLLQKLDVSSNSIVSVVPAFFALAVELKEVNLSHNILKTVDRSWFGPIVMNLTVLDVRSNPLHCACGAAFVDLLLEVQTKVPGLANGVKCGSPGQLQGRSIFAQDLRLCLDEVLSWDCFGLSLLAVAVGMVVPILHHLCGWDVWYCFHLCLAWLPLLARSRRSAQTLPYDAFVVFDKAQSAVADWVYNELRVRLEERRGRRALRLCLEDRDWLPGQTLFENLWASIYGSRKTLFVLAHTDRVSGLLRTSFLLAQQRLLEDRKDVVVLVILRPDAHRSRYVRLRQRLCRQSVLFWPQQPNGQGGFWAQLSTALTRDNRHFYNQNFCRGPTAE

PBMC [6] = assay: Immunomodulatory activity in human PBMC assessed as induction of IL12 at 100 ug/ml after 24 hrs; assay type: functional, cell-based
How it was run: (§2)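 Human PBMCs plated at 5 × 10^6 cells/mL; compounds dissolved in PBS added at various concentrations, 37 °C for 24 h. Supernatant cytokines/chemokines quantified with human Luminex multiplex kit.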

PBMC [7] = assay: Immunomodulatory activity in human PBMC assessed as induction of TNFalpha at 100 ug/ml after 24 hrs; assay type: functional, cell-based
How it was run: as §2

Splenocyte [8] = assay: Immunomodulatory activity in C57BL/6 mouse splenocytes bearing TLR7 receptor assessed as IL6 release at 100 ug/ml after 24 hrs by ELISA; assay type: functional, cell-based
How it was run: as §1

Ratio (Homo sapiens)	fold change (FC) [2]	Activity [3]	Activity (Splenocyte [4])	Activity [5]	Activity (Splenocyte [8])	SMILES	IFN-alpha (PBMC [1])	Activity (PBMC [6])	Activity (PBMC [7])
66.8	26.7	inactive	Active	inactive	Active	Nc1ccn([C@@H]2O[C@H](COP(=O)(S)O[C@H]3[C@@H](O)[C@H](n4ccc5c(=O)[nH]c(N)nc54)O[C@@H]3CO[C@H]3[C@@H](O)[C@H](n4cnc5c(N)ncnc54)O[C@@H]3COP(=O)(S)O[C@H]3[C@@H](O)[C@H](n4ccc5c(=O)[nH]c(N)nc54)O[C@@H]3COP(=O)(S)O[C@H]3[C@@H](O)[C@H](n4ccc(=O)[nH]c4=O)O[C@@H]3COP(=O)(S)O[C@H]3[C@@H](O)[C@H](n4ccc(N)nc4=O)O[C@@H]3COP(=O)(S)O[C@H]3[C@@H](O)[C@H](n4ccc5c(=O)[nH]c(N)nc54)O[C@@H]3COP(=O)(S)O[C@H]3[C@@H](O)[C@H](n4ccc(=O)[nH]c4=O)O[C@@H]3COP(=O)(S)O[C@H]3[C@@H](O)[C@H](n4ccc(=O)[nH]c4=O)O[C@@H]3CO)[C@@H](OP(=O)(S)OC[C@H]3O[C@@H](n4ccc(=O)[nH]c4=O)[C@H](O)[C@@H]3OP(=O)(S)OC[C@H]3O[C@@H](n4ccc(=O)[nH]c4=O)[C@H](O)[C@@H]3OP(=O)(S)OCC(O)COP(=O)(S)O[C@H]3[C@@H](O)[C@H](n4ccc(=O)[nH]c4=O)O[C@@H]3COP(=O)(S)O[C@H]3[C@@H](O)[C@H](n4ccc(=O)[nH]c4=O)O[C@@H]3COP(=O)(S)O[C@H]3[C@@H](O)[C@H](n4ccc(N)nc4=O)O[C@@H]3COP(=O)(S)O[C@H]3[C@@H](O)[C@H](n4ccc5c(=O)[nH]c(N)nc54)O[C@@H]3CO[C@H]3[C@@H](O)[C@H](n4cnc5c(N)ncnc54)O[C@@H]3COP(=O)(S)O[C@H]3[C@@H](O)[C@H](n4ccc5c(=O)[nH]c(N)nc54)O[C@@H]3COP(=O)(S)O[C@H]3[C@@H](O)[C@H](n4ccc(=O)[nH]c4=O)O[C@@H]3COP(=O)(S)O[C@H]3[C@@H](O)[C@H](n4ccc(N)nc4=O)O[C@@H]3COP(=O)(S)O[C@H]3[C@@H](O)[C@H](n4ccc5c(=O)[nH]c(N)nc54)O[C@@H]3COP(=O)(S)O[C@H]3[C@@H](O)[C@H](n4ccc(=O)[nH]c4=O)O[C@@H]3COP(=O)(S)O[C@H]3[C@@H](O)[C@H](n4ccc(=O)[nH]c4=O)O[C@@H]3CO)[C@H]2O)c(=O)n1 (stereo partly drawn)	145 pg/mL	1370 pg/mL	415 pg/mL
69	27.6	inactive	Active	inactive	Active	Nc1ccn([C@@H]2O[C@H](CO)[C@@H](OP(=O)(S)OC[C@H]3O[C@@H](n4ccc(=O)[nH]c4=O)[C@H](O)[C@@H]3OP(=O)(S)OC[C@H]3O[C@@H](n4ccc5c(=O)[nH]c(N)nc54)[C@H](O)[C@@H]3OP(=O)(S)OC[C@H]3O[C@@H](n4cnc5c(N)ncnc54)[C@H](O)[C@@H]3OP(=O)(S)OC[C@H]3O[C@@H](n4ccc5c(=O)[nH]c(N)nc54)[C@H](O)[C@@H]3OP(=O)(S)OC[C@H]3O[C@@H](n4cnc5c(N)ncnc54)[C@H](O)[C@@H]3OP(=O)(S)OC[C@H]3O[C@@H](n4cnc5c(N)ncnc54)[C@H](O)[C@@H]3OP(=O)(S)OC[C@H]3O[C@@H](n4ccc5c(=O)[nH]c(N)nc54)[C@H](O)[C@@H]3OP(=O)(S)OC[C@H]3O[C@@H](n4ccc(N)nc4=O)[C@H](O)[C@@H]3OP(=O)(S)OC[C@H]3O[C@@H](n4ccc(=O)[nH]c4=O)[C@H](O)[C@@H]3OP(=O)(S)OC[C@H]3O[C@@H](n4ccc(=O)[nH]c4=O)[C@H](O)[C@@H]3OP(=O)(S)OCC(O)COP(=O)(S)O[C@H]3[C@@H](O)[C@H](n4ccc(=O)[nH]c4=O)O[C@@H]3COP(=O)(S)O[C@H]3[C@@H](O)[C@H](n4ccc(=O)[nH]c4=O)O[C@@H]3COP(=O)(S)O[C@H]3[C@@H](O)[C@H](n4ccc(N)nc4=O)O[C@@H]3COP(=O)(S)O[C@H]3[C@@H](O)[C@H](n4ccc5c(=O)[nH]c(N)nc54)O[C@@H]3COP(=O)(S)O[C@H]3[C@@H](O)[C@H](n4cnc5c(N)ncnc54)O[C@@H]3COP(=O)(S)O[C@H]3[C@@H](O)[C@H](n4cnc5c(N)ncnc54)O[C@@H]3COP(=O)(S)O[C@H]3[C@@H](O)[C@H](n4ccc5c(=O)[nH]c(N)nc54)O[C@@H]3COP(=O)(S)O[C@H]3[C@@H](O)[C@H](n4cnc5c(N)ncnc54)O[C@@H]3COP(=O)(S)O[C@H]3[C@@H](O)[C@H](n4ccc5c(=O)[nH]c(N)nc54)O[C@@H]3COP(=O)(S)O[C@H]3[C@@H](O)[C@H](n4ccc(=O)[nH]c4=O)O[C@@H]3COP(=O)(S)O[C@H]3[C@@H](O)[C@H](n4ccc(N)nc4=O)O[C@@H]3CO)[C@H]2O)c(=O)n1 (stereo partly drawn)	123 pg/mL	1750 pg/mL	818 pg/mL
